Experiment [1] addresses T1, Hepatocyte growth factor receptor (Homo sapiens, UniProt P08581). The experiment can be described thus: Inhibition of GST-tagged human c-MET preincubated for 20 mins followed by [33P]-ATP addition and measured after 2 hrs by Hot-Spot kinase assay.
In experiment [2] the test system is SNU-5. The experiment can be described thus: Antiproliferative activity against human SNU5 cells at 5 uM after 72 hrs by Cell Titer-Glo assay. In kind it is functional. The procedure, abridged:
(§1)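 Cell Titer-Glo viability assay. Exponentially growing cells were plated at 4000 per well in RPMI-1640 with 10% FPS and incubated 12 h at 37 °C in 5% CO2. Compound was then added at the indicated final concentrations and cells were held 72 h at 37 °C in 5% CO2. CTG reagent was applied for 10 min at room temperature. Inhibition % = (1 − Vsample/Vvehicle control) × 100.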

Experiment [3] deals with MKN-45. The experiment can be described thus: Antiproliferative activity against human MKN45 cells at 5 uM after 72 hrs by Cell Titer-Glo assay. In kind it is functional. The gist of the method: as §1
On the technique in general: ATP-based viability assays read luminescence as a measure of living cells.

Experiment [4] has as its system EBC-1. In words: Antiproliferative activity against human EBC1 cells at 5 uM after 72 hrs by Cell Titer-Glo assay. Format: functional. The gist of the method: as §1
The subject of experiment [5] is MKN-45. The experiment can be described thus: Antiproliferative activity against human MKN45 cells at 1 uM after 72 hrs by Cell Titer-Glo assay. In kind it is functional. The procedure, abridged:
as §1

The subject of experiment [6] is EBC-1. The experiment can be described thus: Antiproliferative activity against human EBC1 cells at 1 uM after 72 hrs by Cell Titer-Glo assay. In kind it is functional. The procedure, abridged: as §1
Experiment [7] concerns EBC-1. The experiment can be described thus: Antiproliferative activity against human EBC1 cells after 72 hrs by Cell Titer-Glo assay. Particulars: EBC-1, 72 h. Format: functional, cell-based. The gist of the method: as §1
In experiment [8] the target is Receptor-type tyrosine-protein kinase FLT3 (Homo sapiens) (UniProt P36888). In words: Inhibition of GST-tagged human FLT3 at 5 uM preincubated for 20 mins followed by [33P]-ATP addition measured after 2 hrs by Hot-Spot kinase assay. The procedure, abridged: (§2)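 Radiometric filter-binding assay with 5 nM human GST-tagged kinase and substrate. Buffer was 20 mM Hepes pH 7.5, 10 mM MgCl2, 1 mM EGTA, 0.02% Brij35, 0.02 mg/mL BSA, 0.1 mM Na3VO4, 2 mM DTT and 1% DMSO. Compound in DMSO was preincubated with kinase for 20 min at room temperature. 33P-ATP was then added and the reaction ran 2 h at room temperature. IC50 values came from curve fitting.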

In experiment [9] the target is Tyrosine-protein kinase ABL1 (Homo sapiens) (UniProt P00519). In words: Inhibition of GST-tagged human ABL1 at 5 uM preincubated for 20 mins followed by [33P]-ATP addition measured after 2 hrs by Hot-Spot kinase assay. The gist of the method:
as §2

Experiment [10] has as its target Tyrosine-protein kinase receptor UFO (Homo sapiens) (UniProt P30530). The experiment can be described thus: Inhibition of GST-tagged human AXL at 5 uM preincubated for 20 mins followed by [33P]-ATP addition measured after 2 hrs by Hot-Spot kinase assay. The procedure, abridged:
as §2

Experiment [11] deals with Proto-oncogene tyrosine-protein kinase receptor Ret (Homo sapiens) (UniProt P07949). In words: Inhibition of GST-tagged human RET at 5 uM preincubated for 20 mins followed by [33P]-ATP addition measured after 2 hrs by Hot-Spot kinase assay. The gist of the method: as §2
Experiment [12] concerns the target ALK tyrosine kinase receptor (Homo sapiens) (UniProt Q9UM73). In words: Inhibition of GST-tagged human ALK at 5 uM preincubated for 20 mins followed by [33P]-ATP addition measured after 2 hrs by Hot-Spot kinase assay. The procedure, abridged:
as §2

Experiment [13] has as its target Vascular endothelial growth factor receptor 1 (Homo sapiens) (UniProt P17948). The experiment can be described thus: Inhibition of GST-tagged human FLT1 at 5 uM preincubated for 20 mins followed by [33P]-ATP addition measured after 2 hrs by Hot-Spot kinase assay. The procedure, abridged:
as §2

The target of experiment [14] is Vascular endothelial growth factor receptor 2 (Homo sapiens) (UniProt P35968). The experiment can be described thus: Inhibition of GST-tagged human KDR at 5 uM preincubated for 20 mins followed by [33P]-ATP addition measured after 2 hrs by Hot-Spot kinase assay. The gist of the method: as §2
In experiment [15] the target is Mast/stem cell growth factor receptor Kit (Homo sapiens) (UniProt P10721). The experiment can be described thus: Inhibition of GST-tagged human c-KIT at 5 uM preincubated for 20 mins followed by [33P]-ATP addition measured after 2 hrs by Hot-Spot kinase assay. The procedure, abridged: as §2
Experiment [16] has as its target Platelet-derived growth factor receptor alpha (Homo sapiens) (UniProt P16234). In words: Inhibition of GST-tagged human PDGFRalpha at 5 uM preincubated for 20 mins followed by [33P]-ATP addition measured after 2 hrs by Hot-Spot kinase assay. The procedure, abridged:
as §2

The target of experiment [17] is Angiopoietin-1 receptor (Homo sapiens) (UniProt Q02763). The experiment can be described thus: Inhibition of GST-tagged human TIE2 at 5 uM preincubated for 20 mins followed by [33P]-ATP addition measured after 2 hrs by Hot-Spot kinase assay. The procedure, abridged:
as §2

Experiment [18] has as its target BDNF/NT-3 growth factors receptor (Homo sapiens) (UniProt Q16620). In words: Inhibition of GST-tagged human TRKB at 5 uM preincubated for 20 mins followed by [33P]-ATP addition measured after 2 hrs by Hot-Spot kinase assay. The procedure, abridged: as §2
The target of experiment [19] is Tyrosine-protein kinase Lck (Homo sapiens) (UniProt P06239). In words: Inhibition of GST-tagged human LCK at 5 uM preincubated for 20 mins followed by [33P]-ATP addition measured after 2 hrs by Hot-Spot kinase assay. The procedure, abridged:
as §2

Experiment [20] has as its target T2, Receptor-type tyrosine-protein kinase FLT3 (Homo sapiens, UniProt P36888).
T2 sequence (P36888 whole entry): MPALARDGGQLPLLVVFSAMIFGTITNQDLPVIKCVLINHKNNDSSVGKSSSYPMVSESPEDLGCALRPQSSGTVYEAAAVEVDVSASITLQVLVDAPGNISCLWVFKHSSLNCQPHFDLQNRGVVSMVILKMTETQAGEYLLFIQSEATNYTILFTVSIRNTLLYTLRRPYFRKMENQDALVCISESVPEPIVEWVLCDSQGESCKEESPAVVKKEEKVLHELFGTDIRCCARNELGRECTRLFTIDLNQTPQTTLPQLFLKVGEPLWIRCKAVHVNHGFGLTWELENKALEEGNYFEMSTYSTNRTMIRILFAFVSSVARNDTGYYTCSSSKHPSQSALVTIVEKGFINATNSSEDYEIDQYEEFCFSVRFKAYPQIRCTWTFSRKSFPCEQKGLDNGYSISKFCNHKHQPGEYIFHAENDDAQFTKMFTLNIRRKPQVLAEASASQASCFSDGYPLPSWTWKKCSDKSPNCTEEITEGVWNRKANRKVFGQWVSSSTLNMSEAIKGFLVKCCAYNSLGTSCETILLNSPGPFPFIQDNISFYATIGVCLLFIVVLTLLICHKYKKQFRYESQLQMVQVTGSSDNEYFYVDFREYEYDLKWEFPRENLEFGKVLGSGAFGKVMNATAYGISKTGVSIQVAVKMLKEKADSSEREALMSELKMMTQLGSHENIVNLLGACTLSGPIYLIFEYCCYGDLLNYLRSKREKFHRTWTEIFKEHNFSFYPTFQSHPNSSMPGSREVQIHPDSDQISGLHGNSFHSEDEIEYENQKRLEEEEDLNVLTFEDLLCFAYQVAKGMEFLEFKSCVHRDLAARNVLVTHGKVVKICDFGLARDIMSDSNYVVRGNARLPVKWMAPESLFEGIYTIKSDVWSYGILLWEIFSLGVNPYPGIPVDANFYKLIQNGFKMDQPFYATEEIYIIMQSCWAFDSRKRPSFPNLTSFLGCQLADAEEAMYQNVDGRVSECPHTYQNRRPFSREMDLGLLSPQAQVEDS
The experiment can be described thus: Inhibition of GST-tagged human FLT3 preincubated for 20 mins followed by [33P]-ATP addition measured after 2 hrs by Hot-Spot kinase assay. The gist of the method:
as §2

Experiment [21] concerns the target T1, Hepatocyte growth factor receptor. The experiment can be described thus: Inhibition of HGF-induced c-MET phosphorylation at Tyr1234/1235 in human MKN45 cells after 1 hr by Western blot analysis. Format: cell-based. The procedure, abridged: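 MKN45 cells were plated at 2x10^4 per well in RPMI-1640 with 10% FPS and treated with a range of doses for 1 h. Lysis was in ice-cold RIPA with protease inhibitors. Lysate holding 30 µg protein (BCA) was run on SDS-PAGE and blotted to PVDF. Membranes were blocked in 5% skim milk, given primary antibody overnight at 4 °C, then HRP secondary for 1 h at room temperature, and read by ECL.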
In general terms: Immunoblotting shows a protein as a band on a membrane.

Among the data in ChEMBL document CHEMBL4229371, “Discovery of [1,2,4]triazolo[3,4-b][1,3,4]thiadiazole derivatives as novel, potent and selective c-Met kinase inhibitors: Synthesis, SAR study, and biological activity” (Eur J Med Chem, 2018) are IC50, Activity and inhibition values, retold here.

As a reminder, the IC50 is the concentration that gives 50% inhibition. A word on the inhibition: it is the drop in the measured response relative to a control, in per cent.

T1 sequence (P08581 whole entry): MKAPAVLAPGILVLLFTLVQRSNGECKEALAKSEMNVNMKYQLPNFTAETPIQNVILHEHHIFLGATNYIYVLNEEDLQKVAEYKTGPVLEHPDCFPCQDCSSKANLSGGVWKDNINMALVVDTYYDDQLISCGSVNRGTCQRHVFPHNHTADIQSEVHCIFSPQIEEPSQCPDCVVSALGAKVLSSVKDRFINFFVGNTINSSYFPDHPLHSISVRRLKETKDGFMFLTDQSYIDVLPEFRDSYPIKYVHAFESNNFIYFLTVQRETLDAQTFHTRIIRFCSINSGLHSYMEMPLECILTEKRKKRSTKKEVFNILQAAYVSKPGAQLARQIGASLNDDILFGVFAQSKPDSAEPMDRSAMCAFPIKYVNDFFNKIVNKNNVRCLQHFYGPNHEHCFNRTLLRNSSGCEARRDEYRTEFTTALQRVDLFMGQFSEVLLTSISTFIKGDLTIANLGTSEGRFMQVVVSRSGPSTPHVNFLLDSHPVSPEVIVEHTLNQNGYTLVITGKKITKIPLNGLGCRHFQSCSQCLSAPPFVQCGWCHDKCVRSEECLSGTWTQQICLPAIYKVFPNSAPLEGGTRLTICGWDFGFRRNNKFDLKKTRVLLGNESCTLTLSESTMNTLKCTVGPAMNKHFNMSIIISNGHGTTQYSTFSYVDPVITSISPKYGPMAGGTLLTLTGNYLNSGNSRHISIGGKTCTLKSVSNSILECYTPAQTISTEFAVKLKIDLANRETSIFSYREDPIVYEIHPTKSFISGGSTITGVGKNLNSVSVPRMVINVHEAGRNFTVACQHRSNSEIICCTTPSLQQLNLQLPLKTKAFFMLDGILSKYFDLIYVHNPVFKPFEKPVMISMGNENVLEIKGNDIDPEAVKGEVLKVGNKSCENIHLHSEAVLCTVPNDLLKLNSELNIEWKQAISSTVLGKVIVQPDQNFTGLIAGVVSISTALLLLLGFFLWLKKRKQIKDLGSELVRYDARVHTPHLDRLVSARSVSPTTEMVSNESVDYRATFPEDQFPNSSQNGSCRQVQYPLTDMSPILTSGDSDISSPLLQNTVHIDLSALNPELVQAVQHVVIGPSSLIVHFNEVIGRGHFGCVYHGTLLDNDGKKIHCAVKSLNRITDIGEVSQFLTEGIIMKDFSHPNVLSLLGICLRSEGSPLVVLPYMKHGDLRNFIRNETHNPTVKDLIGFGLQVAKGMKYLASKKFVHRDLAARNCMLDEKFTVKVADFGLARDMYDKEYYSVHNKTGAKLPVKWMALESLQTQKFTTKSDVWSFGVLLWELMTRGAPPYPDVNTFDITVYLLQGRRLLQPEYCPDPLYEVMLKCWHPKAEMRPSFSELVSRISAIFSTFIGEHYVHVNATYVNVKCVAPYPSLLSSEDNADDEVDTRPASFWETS
Tyrosine-protein kinase Lck (Homo sapiens), sequence (P06239 2-509 limits assumed): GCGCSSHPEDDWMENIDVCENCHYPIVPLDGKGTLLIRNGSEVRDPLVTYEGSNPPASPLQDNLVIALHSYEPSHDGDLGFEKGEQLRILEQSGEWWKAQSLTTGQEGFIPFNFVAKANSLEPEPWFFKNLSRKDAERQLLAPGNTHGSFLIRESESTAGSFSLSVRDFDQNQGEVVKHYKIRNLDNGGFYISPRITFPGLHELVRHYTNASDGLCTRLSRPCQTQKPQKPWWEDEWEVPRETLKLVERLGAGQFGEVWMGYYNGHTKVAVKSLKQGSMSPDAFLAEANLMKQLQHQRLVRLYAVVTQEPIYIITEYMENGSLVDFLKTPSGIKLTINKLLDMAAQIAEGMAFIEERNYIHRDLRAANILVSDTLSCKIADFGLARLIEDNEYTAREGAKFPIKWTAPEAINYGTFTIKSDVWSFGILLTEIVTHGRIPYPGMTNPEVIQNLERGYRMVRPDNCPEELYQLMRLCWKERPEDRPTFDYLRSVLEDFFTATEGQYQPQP
Vascular endothelial growth factor receptor 1 (Homo sapiens), sequence (P17948 whole entry): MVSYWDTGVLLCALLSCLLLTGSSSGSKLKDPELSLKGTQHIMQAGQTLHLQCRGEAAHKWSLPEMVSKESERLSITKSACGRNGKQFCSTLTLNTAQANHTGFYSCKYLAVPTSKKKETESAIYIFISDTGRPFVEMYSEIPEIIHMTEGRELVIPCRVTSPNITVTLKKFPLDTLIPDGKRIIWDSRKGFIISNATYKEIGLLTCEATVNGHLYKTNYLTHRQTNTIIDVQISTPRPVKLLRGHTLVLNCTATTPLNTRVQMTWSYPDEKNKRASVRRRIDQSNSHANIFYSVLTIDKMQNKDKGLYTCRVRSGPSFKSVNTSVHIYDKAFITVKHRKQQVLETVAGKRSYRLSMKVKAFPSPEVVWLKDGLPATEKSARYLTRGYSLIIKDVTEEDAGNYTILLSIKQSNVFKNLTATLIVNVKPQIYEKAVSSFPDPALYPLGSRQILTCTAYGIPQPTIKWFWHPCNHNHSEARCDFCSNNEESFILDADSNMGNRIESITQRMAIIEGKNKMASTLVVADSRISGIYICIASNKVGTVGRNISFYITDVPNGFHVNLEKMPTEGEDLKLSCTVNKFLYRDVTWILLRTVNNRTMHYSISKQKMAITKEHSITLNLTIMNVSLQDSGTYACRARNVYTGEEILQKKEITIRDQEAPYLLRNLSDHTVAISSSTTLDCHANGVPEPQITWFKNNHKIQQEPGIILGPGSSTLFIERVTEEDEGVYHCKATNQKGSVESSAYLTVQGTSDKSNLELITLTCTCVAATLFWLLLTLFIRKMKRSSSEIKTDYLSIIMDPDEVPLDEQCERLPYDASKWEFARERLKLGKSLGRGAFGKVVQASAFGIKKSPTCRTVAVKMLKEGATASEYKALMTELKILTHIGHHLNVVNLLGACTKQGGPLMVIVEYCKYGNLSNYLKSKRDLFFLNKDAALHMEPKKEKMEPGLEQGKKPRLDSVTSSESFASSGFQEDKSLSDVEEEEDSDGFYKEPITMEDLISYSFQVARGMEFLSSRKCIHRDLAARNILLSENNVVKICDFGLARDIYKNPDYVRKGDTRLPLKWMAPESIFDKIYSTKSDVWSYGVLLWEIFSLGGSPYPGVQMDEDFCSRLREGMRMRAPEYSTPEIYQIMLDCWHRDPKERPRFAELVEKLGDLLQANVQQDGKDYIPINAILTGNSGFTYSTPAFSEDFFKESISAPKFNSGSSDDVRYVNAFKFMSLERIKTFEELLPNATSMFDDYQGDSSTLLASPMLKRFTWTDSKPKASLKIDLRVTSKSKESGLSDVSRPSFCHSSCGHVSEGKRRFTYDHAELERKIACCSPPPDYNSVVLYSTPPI
ALK tyrosine kinase receptor (Homo sapiens), sequence (Q9UM73 19-1620 limits assumed): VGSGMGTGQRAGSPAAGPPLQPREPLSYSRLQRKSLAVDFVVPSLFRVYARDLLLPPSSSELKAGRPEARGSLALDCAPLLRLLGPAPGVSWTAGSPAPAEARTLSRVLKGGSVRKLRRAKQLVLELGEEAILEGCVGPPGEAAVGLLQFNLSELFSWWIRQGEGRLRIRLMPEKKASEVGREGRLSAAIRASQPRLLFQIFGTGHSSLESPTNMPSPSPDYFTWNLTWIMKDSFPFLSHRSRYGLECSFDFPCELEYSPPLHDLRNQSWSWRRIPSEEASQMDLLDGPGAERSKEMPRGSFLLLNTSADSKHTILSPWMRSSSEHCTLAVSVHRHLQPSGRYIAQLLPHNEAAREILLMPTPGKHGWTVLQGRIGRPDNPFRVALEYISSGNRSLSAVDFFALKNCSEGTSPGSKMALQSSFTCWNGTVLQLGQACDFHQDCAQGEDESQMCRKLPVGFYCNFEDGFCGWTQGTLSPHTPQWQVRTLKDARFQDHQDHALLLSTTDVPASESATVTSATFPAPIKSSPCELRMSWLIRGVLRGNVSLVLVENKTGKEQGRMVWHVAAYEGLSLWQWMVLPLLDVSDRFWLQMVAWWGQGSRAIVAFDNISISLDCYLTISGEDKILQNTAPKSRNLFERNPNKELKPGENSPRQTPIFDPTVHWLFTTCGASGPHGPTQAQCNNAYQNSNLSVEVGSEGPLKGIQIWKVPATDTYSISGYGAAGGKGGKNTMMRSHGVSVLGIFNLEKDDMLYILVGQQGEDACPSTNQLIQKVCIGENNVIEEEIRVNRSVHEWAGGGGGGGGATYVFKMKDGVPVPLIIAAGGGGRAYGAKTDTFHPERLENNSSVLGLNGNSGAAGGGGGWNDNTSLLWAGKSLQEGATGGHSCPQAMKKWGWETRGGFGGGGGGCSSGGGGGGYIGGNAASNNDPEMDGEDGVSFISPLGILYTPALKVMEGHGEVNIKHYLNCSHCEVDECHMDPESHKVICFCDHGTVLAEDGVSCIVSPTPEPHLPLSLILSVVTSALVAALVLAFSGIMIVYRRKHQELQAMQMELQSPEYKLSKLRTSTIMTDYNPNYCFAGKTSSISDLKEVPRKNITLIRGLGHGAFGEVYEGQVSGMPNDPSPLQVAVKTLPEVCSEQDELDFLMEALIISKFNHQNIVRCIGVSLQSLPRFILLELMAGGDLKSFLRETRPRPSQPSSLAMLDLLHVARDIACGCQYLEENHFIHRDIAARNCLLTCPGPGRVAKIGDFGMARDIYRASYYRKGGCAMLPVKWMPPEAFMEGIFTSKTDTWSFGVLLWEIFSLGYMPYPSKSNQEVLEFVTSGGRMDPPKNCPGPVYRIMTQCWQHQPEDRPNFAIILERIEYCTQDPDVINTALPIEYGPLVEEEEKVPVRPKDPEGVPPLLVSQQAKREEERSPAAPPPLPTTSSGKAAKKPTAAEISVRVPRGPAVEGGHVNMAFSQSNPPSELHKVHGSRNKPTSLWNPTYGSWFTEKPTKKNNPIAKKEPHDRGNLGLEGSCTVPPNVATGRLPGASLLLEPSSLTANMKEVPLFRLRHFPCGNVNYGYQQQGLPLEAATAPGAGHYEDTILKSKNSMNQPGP

Consider `COc1ccc2c(OCc3nnc4sc(-c5cnn(C)c5)nn34)ccnc2c1`, for which the IC50 in [1] came out at 2.02 nM; in experiment [7] it was 88 nM; in [20], 1370 nM. The Activity in [2] was 68.7%; in [3], 71.9%; in experiment [4], 84.4%; in experiment [5], 73.6%; in experiment [6] it was 90.9%. Besides, the inhibition was 69.7% in experiment [8]; 14.9% in [9]; 11.1% in experiment [10]; -0.73% in experiment [11]; -1.59% in experiment [12]; 0.28% in experiment [13]. Also, the inhibition in [14] is -3.93%; in experiment [15], 10.9%; in experiment [16] it was -3.29%; in [17], -7.71%; in experiment [18] it was 0.04%; in experiment [19], -0.81%. Moreover, the inhibition result in experiment [21] was “Dose-dependent effect”.
